The source of these data is ChEMBL document CHEMBL3745683, “Regulatory effect of hydroquinone-tetraethylene glycol conjugates on zebrafish pigmentation” (Bioorg Med Chem Lett, 2016).

The nature of data set [1]: 1-Octanol-water partition coefficient, log P of the compound by UV spectrophotometry-based shake flask method. The data set is classed as physicochemical.
Data set [2] in a line: Cytotoxicity against human HF16 cells assessed as decrease in cell viability at 200 uM after 24 hrs by MTT assay. Format: cell-based. Summed up: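 HF-16 human fetal foreskin fibroblasts exposed to compound at 200 μM, with 0.1% DMSO as vehicle control, for 24 hr. Viability was read by MTT assay. Data are means ± SEM, compared against the vehicle control.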
A general note: Tetrazolium dyes change colour on reduction, which living cells bring about.

Data set [3] is described as follows: Photostability of compound after 18 hrs under UV irradition condition. Format: physicochemical. Summed up: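 Compound at 0.1 mM in 1X PBS, pH 7.4, was exposed to UV at ambient conditions for 18 h. UV spectra were compared before and after exposure; the HQ absorption band is at 289 nm.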
Data set [4] in a line: Drug degradation of compound assessed as Cu2+-mediated oxidation. Format: physicochemical. A digest of the protocol: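 Compound at 0.1 mM in 1X PBS, pH 7.4, was treated with 20 μM Cu2+. UV absorption spectra were recorded over a time course.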
Data set [5] is filed under the species Danio rerio. Nature of the data set: Depigmentation effect on zebrafish assessed as eye color change from black to gray incubated for 63 hrs post fertilization by microscopic analysis. Format: functional, organism-based. Summed up: (§1)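 Synchronized zebrafish embryos were kept in embryo medium containing compound at 50, 100 or 200 μM, added from DMSO to a final 0.1%. Mock control was 0.1% DMSO; positive control was HQ at 100 μM. Larval pigment spots were selected manually from dorsal-view microscope images, excluding eyes and yolk. Image analysis gave binary threshold, histogram and black-spot size; eye colour was scored visually. Data are means ± SEM versus mock.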

The species entered for data set [6] is Danio rerio. The data set can be described thus: Depigmentation effect on zebrafish assessed as increase in binary threshold incubated for 63 hrs post fertilization by microscopic analysis. Format: functional, organism-based. A digest of the protocol:
as §1

The species named for data set [7] is Danio rerio. Nature of the data set: Depigmentation effect on zebrafish assessed as increase in histogram of black spots incubated for 63 hrs post fertilization by microscopic analysis. The data set is classed as functional, organism-based. Summed up:
as §1

The species named for data set [8] is Danio rerio. The data set can be described thus: Depigmentation effect on zebrafish assessed as decrease in size of black spots incubated for 63 hrs post fertilization by microscopic analysis. The data set is classed as functional, organism-based. Summed up: as §1
Data set [9] can be described thus: Drug degradation assessed as hydrolysis in 1M NaOH […] by HPLC analysis. The data set is classed as physicochemical. The settings on record: buffer.
Data set [10] is filed under the species Danio rerio. The data set can be described thus: Inhibition of pigmentation in zebrafish assessed as decrease in size of black spots pre-treated with 0.2 mM compound at 9 hrs post fertilization followed by mock treatment for 37 hrs by microscopic analysis. The data set is classed as functional, organism-based.
The species named for data set [11] is Danio rerio. Nature of the data set: Inhibition of pigmentation in zebrafish assessed as increase in histogram of black spots pre-treated with 0.2 mM compound at 9 hrs post fertilization followed by mock treatment for 37 hrs by microscopic analysis. Format: functional, organism-based.
For data set [12], the species on record is Danio rerio. The data set can be described thus: Inhibition pigmentation in zebrafish assessed as increase in binary threshold pre-treated with 0.2 mM compound at 9 hrs post fertilization followed by mock treatment for 37 hrs by microscopic analysis. Format: functional, organism-based.
Data set [13] is filed under the species Danio rerio. The data set can be described thus: Inhibition of alpha-MSH-induced pigmentation in zebrafish assessed as increase in binary threshold pre-treated with 0.2 mM compound at 9 hrs post fertilization followed by compound exposure for 37 hrs by microscopic analysis. Format: functional, organism-based.
The species entered for data set [14] is Danio rerio. Nature of the data set: Inhibition of alpha-MSH-induced pigmentation in zebrafish assessed as increase in histogram of black spots pre-treated with 0.2 mM compound at 9 hrs post fertilization followed by compound exposure for 37 hrs by microscopic analysis. The data set is classed as functional, organism-based.
For data set [15], the species on record is Danio rerio. Nature of the data set: Inhibition of alpha-MSH-induced pigmentation in zebrafish assessed as decrease in size of black spots pre-treated with 0.2 mM compound at 9 hrs post fertilization followed by compound exposure for 37 hrs by microscopic analysis. Format: functional, organism-based.
Data set [16] can be described thus: Drug degradation assessed as hydrolysis at pH 3 to 9 by HPLC analysis. Particulars: buffer. The data set is classed as physicochemical.
The species entered for data set [17] is Danio rerio. The data set can be described thus: Inhibition pigmentation in zebrafish assessed as increase in binary threshold pre-treated with 0.2 mM compound at 9 hrs post fertilization followed by compound exposure for 37 hrs by microscopic analysis. Format: functional, organism-based.
For data set [18], the species on record is Danio rerio. The data set can be described thus: Inhibition of pigmentation in zebrafish assessed as increase in histogram of black spots pre-treated with 0.2 mM compound at 9 hrs post fertilization followed by compound exposure for 37 hrs by microscopic analysis. The data set is classed as functional, organism-based.
Data set [19] is filed under the species Danio rerio. The data set can be described thus: Inhibition of pigmentation in zebrafish assessed as decrease in size of black spots pre-treated with 0.2 mM compound at 9 hrs post fertilization followed by compound exposure for 37 hrs by microscopic analysis. Format: functional, organism-based.

Activity calls are given as the source filed them.

The term logP denotes the decadic logarithm of the partition coefficient of the neutral form, usually between octanol and water. Read a high logP as higher lipophilicity. Turning to `Oc1ccc(O)cc1` [HYDROQUINONE], the logP in [1] came to 0.25. Moreover, the Activity result in data set [2] was “Toxic”. For the same compound, in data set [3], the Stability entry is “Unstable”. For the same compound, in data set [4] (TDE = time-dependent effect), the Drug degradation result was “tde”.
Regarding `COCCOCCOCCOCC(=O)Oc1ccc(O)cc1`, the logP in [1] was -0.036. Moreover, the Activity entry in [2] was “Toxic”; in the data set listed under Danio rerio [5], “Dose-dependent effect”; in the data set listed under Danio rerio [6], “Dose-dependent effect”; in the data set listed under Danio rerio [7] it was “Dose-dependent effect”; in the data set listed under Danio rerio [8], “Dose-dependent effect”. Moreover, the Stability entry was “Stable” in data set [3], “Stable” in data set [4] and “Unstable” in data set [9].
With `COCCOCCOCCOCCOc1ccc(O)cc1`, the inhibition entry in the data set filed under Danio rerio [10], in the data set listed under Danio rerio [11] and in the data set filed under Danio rerio [12] was “inactive” in each case. In addition, the inhibition result in the data set listed under Danio rerio [13], in the data set filed under Danio rerio [14], in the data set listed under Danio rerio [15], in the data set listed under Danio rerio [17], in the data set filed under Danio rerio [18] and in the data set listed under Danio rerio [19] was “Active” each time. The logP in [1] is -0.026. Besides, the Activity result was “Non-toxic” in data set [2]; “Dose-dependent effect” in the data set filed under Danio rerio [5]; “Dose-dependent effect” in the data set listed under Danio rerio [6]; “Dose-dependent effect” in the data set filed under Danio rerio [7]; “Dose-dependent effect” in the data set listed under Danio rerio [8]. The Stability result in [3], in [4] and in data set [16] was “Stable” throughout.
